Our source for the Activity values is ChEMBL document CHEMBL6083228, “A novel hydrophobic tag leads to the efficient degradation of programmed death-ligand 1” (RSC Med Chem, 2024).

Calls of active or inactive are those of the source. The calls are words filed in the database; no cut-off is given here.

Assay [1] concerns the target Programmed cell death 1 ligand 1 (Homo sapiens) (UniProt Q9NZQ7). The assay can be described thus: Induction of hydrophobic tag tethering degradation of PD-L1 in human NCI-H460 cells at 10 uM incubated for 24 hrs by Western blot analysis. In kind it is cell-based. The method, boiled down: (§1)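 Cells seeded at 1×10^6 per well, incubated overnight, then exposed to DMSO or compound for 24 h. RIPA lysates were denatured at 100 °C for 15 min in SDS-PAGE loading buffer and run on 10% SDS-PAGE. Blots were probed overnight at 4 °C with anti-PD-L1 (1:1000), then a secondary (1:5000), with ECL detection. Bands were semi-quantified by densitometry.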

Assay [2] has the same target. Put plainly: Induction of hydrophobic tag tethering degradation of PD-L1 in human NCI-H460 cells incubated for 24 hrs by Western blot analysis. In kind it is cell-based. To be noted: dose 1-10 µM. The method, boiled down: as §1
The test system of assay [3] is NCI-H460. The assay can be described thus: Cytotoxicity against human NCI-H460 cells at 10 uM incubated for 24 to 72 hrs by MTT assay. In kind it is functional, cell-based. The conditions noted are these: time 24-72 hrs. An outline of the steps:
(§2)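 NCI-H460 cells seeded at 4×10^3 per well in complete RPMI-1640 (10% FBS, 37 °C, 5% CO2), left 24 h, then given DMSO or compound in DMSO. MTT (5 mg mL⁻¹ in PBS) added after 24, 48 and 72 h exposure, 4 h further; formazan dissolved in isopropanol, absorbance at 570 nm. Triplicate; viability relative to DMSO group (100%).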

The target of assay [4] is Programmed cell death 1 ligand 1 (Homo sapiens) (UniProt Q9NZQ7). Put plainly: Induction of hydrophobic tag tethering degradation of PD-L1 in human NCI-H460 cells at 1 to 10 uM incubated for 24 hrs by Western blot analysis. The assay is classed as cell-based. To be noted: dose 1-10 µM. An outline of the steps: as §1
Assay [5] concerns NCI-H460. Put plainly: Cytotoxicity against human NCI-H460 cells at 0.5 to 10 uM incubated for 24 to 72 hrs by MTT assay. In kind it is functional, cell-based. The conditions noted are these: dose 0.5-10 µM, time 24-72 hrs. An outline of the steps:
as §2

For assay [6], the target named is Programmed cell death 1 ligand 1 (Homo sapiens) (UniProt Q9NZQ7). Put plainly: Induction of hydrophobic tag tethering degradation of PD-L1 in human HT-1080 cells incubated for 24 hrs by Western blot analysis. The conditions noted are these: dose 1-10 µM. In kind it is cell-based. The method, boiled down:
as §1

Assay [7] shares this target. The assay can be described thus: Induction of hydrophobic tag tethering degradation of PD-L1 in human NCI-H460 cells by immunofluorescence analysis. In kind it is cell-based. The method, boiled down: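 NCI-H460 cells exposed to compound at various concentrations were fixed in 4% paraformaldehyde for 15 min at room temperature and blocked with 0.5% BSA for 1 h. Anti-PD-L1 (1:200) was applied overnight at 4 °C, then Alexa Fluor 555 donkey anti-rabbit (1:1000) for 30 min in the dark. Nuclei were stained with DAPI and cells imaged by confocal microscopy.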

Assay [8] shares this target. Put plainly: Induction of hydrophobic tag tethering degradation of PD-L1 in human NCI-H460 cells at 10 uM incubated for 24 hrs in presence of MG132 by Western blot analysis. In kind it is cell-based.
Assay [9] has the same target. The assay can be described thus: Induction of hydrophobic tag tethering degradation of PD-L1 in human NCI-H460 cells at 10 uM by Western blot analysis. The assay is classed as cell-based. An outline of the steps:
as §1

Programmed cell death 1 ligand 1 (Homo sapiens), sequence (Q9NZQ7 whole entry): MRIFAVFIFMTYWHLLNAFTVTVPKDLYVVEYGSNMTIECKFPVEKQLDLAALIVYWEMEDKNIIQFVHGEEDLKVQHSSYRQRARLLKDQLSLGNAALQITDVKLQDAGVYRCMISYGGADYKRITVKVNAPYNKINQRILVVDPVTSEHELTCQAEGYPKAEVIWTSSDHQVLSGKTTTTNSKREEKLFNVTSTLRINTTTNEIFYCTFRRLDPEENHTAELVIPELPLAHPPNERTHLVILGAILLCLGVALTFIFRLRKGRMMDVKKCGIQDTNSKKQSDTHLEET

For `Cc1c(COc2ccc(CNCCOCCOCCC(=O)NN3CCN(C(c4ccc(F)cc4)c4ccc(F)cc4)CC3)cn2)cccc1-c1ccccc1`, the result in assay [1] was Active. The Activity result in assay [2] is “Dose-dependent-effect”; in the assay with NCI-H460 [3] it was “Active; Exhibited Mild Cytotoxicity”.
`Cc1c(COc2ccc(CNCCOCCOCCOCCC(=O)NC(c3ccccc3)c3ccccc3)cn2)cccc1-c1ccccc1`: in assay [1], the outcome was Active. In addition, the Activity result in assay [4] was “Active; Exhibited Mild Degradation Potency”.
`Cc1c(-c2ccccc2)cccc1-c1ccc(CNCCOCCOCCC(=O)NC(c2ccc(F)cc2)c2ccc(F)cc2)cn1`: the result in [1] was inactive.
For the molecule `Cc1c(COc2ccc(CNCCOCCOCCOCCOCCC(=O)NN3CCN(C(c4ccc(F)cc4)c4ccc(F)cc4)CC3)cn2)cccc1-c1ccccc1`, in assay [1], the outcome was inactive.
The same measure, in the same setting: the value for `Cc1c(-c2ccccc2)cccc1-c1ccc(CNCCOCCOCCC(=O)NC(c2ccccc2)c2ccccc2)cn1` was “inactive”.
As for `Cc1c(-c2ccccc2)cccc1-c1ccc(CNCCOCCOCCC(=O)NN2CCN(C(c3ccc(F)cc3)c3ccc(F)cc3)CC2)cn1`, the outcome in [1] was Active. The Activity result in [2] was “Dose-dependent-effect”; in the assay with NCI-H460 [5], “Not active; Exhibited Almost No Cytotoxicity”; in assay [6] it was “Dose-dependent-effect”; in [7], “Dose-dependent-effect”; in assay [8], “Not active; Result Indicates That Degradation Of Pd-L1 Occurs Through Proteosome Pathway”; in [9] it was “Time-dependent-effect; Almost No Degradation Activity Observed For 72 Hrs”.
As to `Cc1c(COc2ccc(CNCCOCCOCCOCCC(=O)NN3CCN(C(c4ccc(F)cc4)c4ccc(F)cc4)CC3)cn2)cccc1-c1ccccc1`, the result in [1] was inactive.
Take `Cc1c(COc2ccc(CNCCOCCOCCOCCOCCOCCC(=O)NC(C3CCCCC3)C3CCCCC3)cn2)cccc1-c1ccccc1`: the outcome in assay [1] was inactive.
The same measure, in the same setting: the value for `Cc1c(-c2ccccc2)cccc1-c1ccc(CNCCOCCOCCC(=O)NC(c2ccccc2)c2ccc(C(F)(F)F)cc2)cn1` (centres undefined) was “inactive”; that for `Cc1c(COc2ccc(CNCCOCCOCCOCCOCCC(=O)NC34CC5CC(CC(C5)C3)C4)cn2)cccc1-c1ccccc1` was “inactive”.
The same measure, in the same setting: the same measure for `Cc1c(-c2ccccc2)cccc1-c1ccc(CNCCOCCOCCOCCOCCC(=O)NC(c2ccc(F)cc2)c2ccc(F)cc2)cn1`: “inactive”; for `Cc1c(COc2ccc(CNCCOCCOCCOCCOCCOCCC(=O)NC(c3ccccc3)c3ccccc3)cn2)cccc1-c1ccccc1`: “inactive”.
Regarding `Cc1c(COc2ccc(CNCCOCCOCCOCCOCCOCCC(=O)NCCNC(=O)C(C)c3ccc(CC(C)C)cc3)cn2)cccc1-c1ccccc1` (centres undefined), the outcome in [1] was inactive.
Still for that read-out and setting: the value for `Cc1c(-c2ccccc2)cccc1-c1ccc(CNCCOCCOCCOCCOCCC(=O)NN2CCN(C(c3ccc(F)cc3)c3ccc(F)cc3)CC2)cn1` was “inactive”; that for `Cc1c(COc2ccc(CNCCOCCOCCC(=O)NC34CC5CC(CC(C5)C3)C4)cn2)cccc1-c1ccccc1` was “inactive”.
For the molecule `Cc1c(-c2ccccc2)cccc1-c1ccc(CNCCOCCOCCOCCC(=O)NN2CCN(C(c3ccc(F)cc3)c3ccc(F)cc3)CC2)cn1`, the outcome in assay [1] was Active. Also, the Activity entry in assay [2] was “Dose-dependent-effect”; in the assay with NCI-H460 [5] it was “Not active; Exhibited Almost No Cytotoxicity”; in assay [6] it was “Dose-dependent-effect”; in [7] it was “Dose-dependent-effect”; in assay [8] it was “Not active; Result Indicates That Degradation Of Pd-L1 Occurs Through Proteosome Pathway”; in assay [9], “Time-dependent-effect; Almost No Degradation Activity Observed For 72 Hrs”.
For `Cc1c(COc2ccc(CNCCOCCOCCOCCC(=O)NCCNC(=O)C(C)c3ccc(CC(C)C)cc3)cn2)cccc1-c1ccccc1` (centres undefined), in assay [1], the result was inactive.
For the molecule `Cc1c(COc2ccc(CNCCOCCOCCOCCOCCC(=O)NC(C3CCCCC3)C3CCCCC3)cn2)cccc1-c1ccccc1`, the outcome in assay [1] was inactive.
Still for that read-out and setting: the value for `Cc1c(COc2ccc(CNCCOCCOCCOCCOCCC(=O)NCCNC(=O)C(C)c3ccc(CC(C)C)cc3)cn2)cccc1-c1ccccc1` (centres undefined) was “inactive”; that for `Cc1c(COc2ccc(CNCCOCCOCCOCCC(=O)NC(C3CCCCC3)C3CCCCC3)cn2)cccc1-c1ccccc1` was “inactive”.
Still for that read-out and setting: the value for `Cc1c(COc2ccc(CNCCOCCOCCOCCOCCC(=O)NC(c3ccccc3)c3ccc(C(F)(F)F)cc3)cn2)cccc1-c1ccccc1` (centres undefined) was “inactive”; that for `Cc1c(COc2ccc(CNCCOCCOCCOCCOCCOCCC(=O)NC34CC5CC(CC(C5)C3)C4)cn2)cccc1-c1ccccc1` was “Active”; that for `Cc1c(COc2ccc(CNCCOCCOCCC(=O)NC(C3CCCCC3)C3CCCCC3)cn2)cccc1-c1ccccc1` was “inactive”.
On the same count and under the same terms, the same measure for `Cc1c(-c2ccccc2)cccc1-c1ccc(CNCCOCCOCCOCCC(=O)NC(c2ccccc2)c2ccccc2)cn1`: “Active”.
On to `Cc1c(COc2ccc(CNCCOCCOCCC(=O)NC(c3ccccc3)c3ccccc3)cn2)cccc1-c1ccccc1`, for which, in assay [1], the outcome was Active. Moreover, the Activity entry in assay [4] is “Active; Exhibited Mild Degradation Potency”.
In the case of `Cc1c(COc2ccc(CNCCOCCOCCOCCOCCC(=O)NC(c3ccccc3)c3ccccc3)cn2)cccc1-c1ccccc1`, the result in assay [1] was Active.
Still for that read-out and setting: the same measure for `Cc1c(-c2ccccc2)cccc1-c1ccc(CNCCOCCOCCOCCC(=O)NC(c2ccc(F)cc2)c2ccc(F)cc2)cn1`: “inactive”; for `Cc1c(-c2ccccc2)cccc1-c1ccc(CNCCOCCOCCOCCOCCC(=O)NC(c2ccccc2)c2ccc(C(F)(F)F)cc2)cn1` (centres undefined): “inactive”.
On to `Cc1c(-c2ccccc2)cccc1-c1ccc(CNCCOCCOCCOCCC(=O)NC(c2ccccc2)c2ccc(C(F)(F)F)cc2)cn1` (centres undefined), for which, in assay [1], the result was inactive.
Still for that read-out and setting: the value for `Cc1c(COc2ccc(CNCCOCCOCCC(=O)NCCNC(=O)C(C)c3ccc(CC(C)C)cc3)cn2)cccc1-c1ccccc1` (centres undefined) was “inactive”.
The same measure, in the same setting: the value for `Cc1c(COc2ccc(CNCCOCCOCCOCCC(=O)NC34CC5CC(CC(C5)C3)C4)cn2)cccc1-c1ccccc1` was “inactive”; that for `Cc1c(-c2ccccc2)cccc1-c1ccc(CNCCOCCOCCOCCOCCC(=O)NC(c2ccccc2)c2ccccc2)cn1` was “Active”.
Same read-out and setting: the value for `Cc1c(COc2ccc(CNCCOCCOCCC(=O)NC(c3ccccc3)c3ccc(C(F)(F)F)cc3)cn2)cccc1-c1ccccc1` (centres undefined) was “inactive”.
